Data on four molecules can be found in PMC10505864 (Asian Pacific Journal of Cancer Prevention : APJCP, 2023).

Molecules are shown by their SMILES. In brackets after ≈: the same amount, converted by molar mass. Like-named read-outs stand apart in the source and are kept apart here.

The conditions of series [1]: rat plasma, ref Salemaldajeh et al., 2015, cited from earlier work.
For series [2], the system named is MCF-7 (human breast cancer cells). The series is described as follows: MTT cell viability assay on MCF-7 cells. The class given is cell-based. Particulars: for IC50 / inhibition at 30 µg/mL / inhibition at 60 µg/mL / inhibition at 130 µg/mL / inhibition at 250 µg/mL / inhibition at 500 µg/mL / inhibition at 1000 µg/mL: Homo sapiens, MCF7, 48 h; for IC50: read-out: IC50 µg/mL on MCF-7; for inhibition at 30 µg/mL / inhibition at 60 µg/mL / inhibition at 130 µg/mL / inhibition at 250 µg/mL / inhibition at 500 µg/mL / inhibition at 1000 µg/mL: read-out: Inhibition (%) of MCF-7 Cells. Put shortly:
(§1)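 PC3 cells grown in RPMI-1640 and MCF-7 cells in DMEM, each with 10% heat-inactivated FBS, penicillin/streptomycin, L-glutamine and amphotericin B. Seeded at 2 × 10^4 cells/well and grown to ~70% confluence (37°C, 5% CO2). Test compounds given as eight serial dilutions, starting at 1 mg/mL for drugs and 2.5 mg/mL for extract, for 48 h. MTT (5 mg/mL solution) added for 4 h at 25°C; A570 read.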
Background: Tetrazolium assays rely on reduction of a dye to a coloured formazan, in cell work by metabolically active cells.

Series [3] has as its system PC3 (human prostate cancer cells). Kind of series: MTT cell viability assay on PC3 cells. The class given is cell-based. The settings on record: for IC50 / inhibition at 30 µg/mL / inhibition at 60 µg/mL / inhibition at 130 µg/mL / inhibition at 250 µg/mL / inhibition at 500 µg/mL / inhibition at 1000 µg/mL: Homo sapiens, PC-3, 48 h; for IC50: read-out: IC50 µg/mL on PC3; for inhibition at 30 µg/mL / inhibition at 60 µg/mL / inhibition at 130 µg/mL / inhibition at 250 µg/mL / inhibition at 500 µg/mL / inhibition at 1000 µg/mL: read-out: Inhibition (%) of PC3 Cells; for cytotoxicity activity (in words): PC3. The method, boiled down: as §1

For series [4] the following is noted: ref Salemaldajeh et al., 2015; Emad et al., 2018; cited from earlier work.
Series [5] can be described thus: Pharmacokinetic study of CBZ in rat plasma. The class given is in vivo, rat (Sprague Dawley). Put shortly: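 Male and female Sprague Dawley rats (~200 g), seven per group, fasted 24 h. Given 10 mg/kg by oral gavage, alone or after 30 mg/kg extract by gavage (three days before, repeated 30 min pre-dose). Orbital blood collected into EDTA from 0–24 h. Plasma precipitated with acetonitrile containing metronidazole benzoate internal standard, then C18 HPLC-UV at 285 nm. Calibration 75–5,000 ng/mL; samples run in duplicate.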

For series [6] the following is noted: after oral administration; ref Salemaldajeh et al., 2015; Emad et al., 2018; cited from earlier work.
[7] abbreviates: both, Sprague Dawley, rat, plasma, po, 10 mg/kg.
The mark [8] stands for this setting: rat plasma, CBZ 10 mg/kg oral gavage, alone, listed as CBZ alone.

On to `NC(=O)N1c2ccccc2C=Cc2ccccc21` [CBZ, carbamazepine], for which the Cmax (commonly the maximum level reached in the sampled fluid or tissue) in series [1] (CBZ alone) is on record as 4,130 ng/mL. The Cmax in series [1] (CBZ combined with graviola juice) is listed as 2,886 ng/mL. Also, in series [2], the IC50 was found to be 250 ± 44 µg/mL (≈ 1060 µM); the inhibition (as a rule, the relative decrease from the control value, in per cent) at 30 µg/mL is 11.9%; the inhibition at 60 µg/mL was found to be 19.7%; the inhibition at 130 µg/mL is 30.1%. In series [2], the inhibition at 250 µg/mL was found to be 53.2%, the inhibition at 500 µg/mL is 69.3% and the inhibition at 1000 µg/mL came out at 83.3%. Moreover, in series [3], the IC50 was determined as 130 ± 27 µg/mL (≈ 550 µM), the inhibition at 30 µg/mL is 29.7%, the inhibition at 60 µg/mL is 31.4% and the inhibition at 130 µg/mL was determined as 53%. In series [3], the inhibition at 250 µg/mL is 87.5%, the inhibition at 500 µg/mL stood at 95.1% and the inhibition at 1000 µg/mL came to 93.4%. In series [3] (MTT, 48 h), the “cytotoxicity activity (in words)” value is listed as “robust”. Further, the “drug excreted unchanged without metabolism” value in series [4] is listed as “about 5%”. The molecule also had a concentration at 24 h in series [5] (both, Sprague Dawley, rat, plasma, oral, 10 mg/kg) of 65.2 ng/mL. In series [5] (setting [7]), the Cmax is 4630 ng/mL, the Tmax (commonly the time at which the peak concentration occurs) is 3.5 h and the k el is 5e-05 s⁻¹. For the same molecule, in series [5] (setting [8]), the “AUC (0–24 h)” value came to 49225 ng·h/mL and the Half-life was found to be 3.78 h. Moreover, in series [6], the “binds to plasma proteins” value is given as “approximately 75%”.

On to `N.N.[Cl][Pt][Cl]` [Cisplatin], for which the “IC50 µg/mL on MCF-7” value in series [2] (MTT, 48 h, mean ± SD) came to 14.6 ± 2.4 µg/mL. Besides, the “IC50 µg/mL on PC3” value in series [3] (MTT, 48 h, mean ± SD) was found to be 8.6 ± 1.5 µg/mL.

Consider `COc1cccc2c1C(=O)c1c(O)c3c(c(O)c1C2=O)C[C@@](O)(C(=O)CO)C[C@@H]3O[C@H]1C[C@H](N)[C@H](O)[C@H](C)O1` [Doxorubicin], for which the figures for the IC50 in series [2] and in series [3] were 0.64 ± 0.04 µg/mL (≈ 1.18 µM) and 0.62 ± 0.06 µg/mL (≈ 1.14 µM), respectively.

Turning to `CCCC(CCC)C(=O)O` [VPA, valproic acid], in series [2], the IC50 was over 1000 µg/mL, the inhibition at 30 µg/mL was 10.6%, the inhibition at 60 µg/mL was determined as 8.5% and the inhibition at 130 µg/mL is 13.4%. Besides, in series [2], the inhibition at 250 µg/mL came to 15.7%, the inhibition at 500 µg/mL amounted to 14.7% and the inhibition at 1000 µg/mL came to 24.9%. In addition, the “cytotoxicity activity (in words)” value in series [2] (MCF-7, MTT, 48 h) is on record as “weak”. Further, in series [3], the IC50 is over 1000 µg/mL, the inhibition at 30 µg/mL came to 19.8%, the inhibition at 60 µg/mL is 10.7% and the inhibition at 130 µg/mL amounted to 2.62%. In series [3], the inhibition at 250 µg/mL worked out at 0.74%, the inhibition at 500 µg/mL was found to be 0.24% and the inhibition at 1000 µg/mL is 26.7%. The “cytotoxicity activity (in words)” value in series [3] (MTT, 48 h) is “weak”.
